In ChEMBL document CHEMBL1138290 (J Med Chem, 2007) one finds IC50, EC50 and Activity data, which are given here for 4 molecules.

Where only a bound is given, the exact number is not on record here.

What all share (assay type): functional, cell-based
Experiment [1] can be described thus: Cytotoxicity against human KB/HeLa cells after 48 hrs by XTT assay. An outline of the steps:
(§1)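 XTT proliferation assay with 48 h incubation with test compound. Each experiment run at least in duplicate (n = 2). IC50 calculated by nonlinear regression of dose-response curves.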

The subject of the next experiment is RKO. The experiment can be described thus: Cytotoxicity against human RKO cells with ectopic-inducible expression of p27kip1 after 48 hrs by XTT assay. An outline of the steps:
as §1
For orientation: Tetrazolium dyes change colour on reduction, which living cells bring about.

Experiment [2] can be described thus: Cell cycle arrest in KB/HeLa cells assessed as accumulation at G2/M phase after 24 hrs by flow cytometric analysis. Conditions: Homo sapiens. An outline of the steps: (§2)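 Subconfluent KB/HeLa cells exposed to a range of compound concentrations for 24 h. Cell cycle phase distribution determined by flow cytometry. Experiments run at least in duplicate (n = 2).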

A short description of experiment [3]: Cell cycle arrest in KB/HeLa cells assessed as accumulation at S phase at 3.16 nM after 24 hrs by flow cytometric analysis. Conditions: Homo sapiens. In short, it runs like this:
as §2
Background: Flow cytometry measures light scatter and fluorescence of single cells or particles in a stream.

Experiment [4] in a line: Cell cycle arrest in KB/HeLa cells assessed as accumulation at S phase at 0.3 nM after 24 hrs by flow cytometric analysis. Conditions: Homo sapiens. In short, it runs like this:
as §2

A short description of experiment [5]: Cell cycle arrest in KB/HeLa cells assessed as accumulation at S phase at 1 nM after 24 hrs by flow cytometric analysis. Conditions: Homo sapiens. In short, it runs like this:
as §2

Experiment [6] in a line: Cell cycle arrest in KB/HeLa cells assessed as accumulation at S phase at 10 nM after 24 hrs by flow cytometric analysis. Conditions: Homo sapiens. In short, it runs like this: as §2
A short description of experiment [7]: Cell cycle arrest in KB/HeLa cells assessed as accumulation at S phase at 31.6 nM after 24 hrs by flow cytometric analysis. Conditions: Homo sapiens. An outline of the steps: as §2
Experiment [8] can be described thus: Cell cycle arrest in KB/HeLa cells assessed as accumulation at S phase at 100 nM after 24 hrs by flow cytometric analysis. Conditions: Homo sapiens. In short, it runs like this: as §2
A short description of experiment [9]: Cell cycle arrest in KB/HeLa cells assessed as accumulation at S phase at 316 nM after 24 hrs by flow cytometric analysis. Conditions: Homo sapiens. In short, it runs like this: as §2
Experiment [10] in a line: Cell cycle arrest in KB/HeLa cells assessed as accumulation at G2M phase at 0.3 nM after 24 hrs by flow cytometric analysis. Conditions: Homo sapiens. An outline of the steps:
as §2

A short description of experiment [11]: Cell cycle arrest in KB/HeLa cells assessed as accumulation at G2M phase at 1 nM after 24 hrs by flow cytometric analysis. Conditions: Homo sapiens. In short, it runs like this:
as §2

Experiment [12] is described as follows: Cell cycle arrest in KB/HeLa cells assessed as accumulation at G2M phase at 10 nM after 24 hrs by flow cytometric analysis. Conditions: Homo sapiens. In short, it runs like this: as §2
Experiment [13] in a line: Cell cycle arrest in KB/HeLa cells assessed as accumulation at G2M phase at 31.6 nM after 24 hrs by flow cytometric analysis. Conditions: Homo sapiens. In short, it runs like this: as §2
The nature of experiment [14]: Cell cycle arrest in KB/HeLa cells assessed as accumulation at G2M phase at 100 nM after 24 hrs by flow cytometric analysis. Conditions: Homo sapiens. An outline of the steps: as §2
The nature of experiment [15]: Cell cycle arrest in KB/HeLa cells assessed as accumulation at G2M phase at 316 nM after 24 hrs by flow cytometric analysis. Conditions: Homo sapiens. In short, it runs like this:
as §2

Experiment [16] can be described thus: Cell cycle arrest in KB/HeLa cells assessed as accumulation at G1 phase at 0.3 nM after 24 hrs by flow cytometric analysis. Conditions: Homo sapiens. In short, it runs like this: as §2
Experiment [17] can be described thus: Cell cycle arrest in KB/HeLa cells assessed as accumulation at G1 phase at 1 nM after 24 hrs by flow cytometric analysis. Conditions: Homo sapiens. An outline of the steps:
as §2

Experiment [18] is described as follows: Cell cycle arrest in KB/HeLa cells assessed as accumulation at G1 phase at 3.16 nM after 24 hrs by flow cytometric analysis. Conditions: Homo sapiens. An outline of the steps: as §2
A short description of experiment [19]: Cell cycle arrest in KB/HeLa cells assessed as accumulation at G1 phase at 10 nM after 24 hrs by flow cytometric analysis. Conditions: Homo sapiens. An outline of the steps: as §2
Experiment [20] can be described thus: Cell cycle arrest in KB/HeLa cells assessed as accumulation at G1 phase at 31.6 nM after 24 hrs by flow cytometric analysis. Conditions: Homo sapiens. An outline of the steps: as §2
Experiment [21] can be described thus: Cell cycle arrest in KB/HeLa cells assessed as accumulation at G1 phase at 100 nM after 24 hrs by flow cytometric analysis. Conditions: Homo sapiens. An outline of the steps: as §2
Experiment [22] in a line: Cell cycle arrest in KB/HeLa cells assessed as accumulation at G1 phase at 316 nM after 24 hrs by flow cytometric analysis. Conditions: Homo sapiens. In short, it runs like this:
as §2

Experiment [23] is described as follows: Cell cycle arrest in KB/HeLa cells assessed as accumulation at S phase at 0.1 nM after 24 hrs by flow cytometric analysis. Conditions: Homo sapiens. An outline of the steps:
as §2

Experiment [24] can be described thus: Cell cycle arrest in KB/HeLa cells assessed as accumulation at G2M phase at 0.1 nM after 24 hrs by flow cytometric analysis. Conditions: Homo sapiens. An outline of the steps:
as §2

The nature of experiment [25]: Cell cycle arrest in KB/HeLa cells assessed as accumulation at G2M phase at 3.16 nM after 24 hrs by flow cytometric analysis. Conditions: Homo sapiens.
The nature of experiment [26]: Cell cycle arrest in KB/HeLa cells assessed as accumulation at G1 phase at 0.1 nM after 24 hrs by flow cytometric analysis. Conditions: Homo sapiens. In short, it runs like this: as §2
The nature of experiment [27]: Antiproliferative activity against rat multidrug-resistant L12 cells after 48 hrs by XTT assay. Conditions: L1.2, 48 h. In short, it runs like this: as §1
A further experiment concerns L1210. Description: Antiproliferative activity against mouse vincristine-resistant L1210 cells after 48 hrs by XTT assay. Conditions: L1210, 48 h. An outline of the steps: as §1
A further experiment relates to P388. The experiment can be described thus: Antiproliferative activity against mouse adriamycin-resistant P388 cells after 48 hrs by XTT assay. Conditions: P388, 48 h. An outline of the steps:
as §1

A short description of experiment [28]: Antiproliferative activity against rat L12 cells after 48 hrs by XTT assay.

As to `COc1cc2c(c(OC)c1OC)-c1ccc(OC)c(=O)cc1[C@@H](NC(C)=O)CC2` [COLCHICINE], the IC50 in experiment [1] was 30 nM; with RKO, > 14000 nM. Besides, the EC50 in [2] is 14 nM. For the same molecule, the Activity in experiment [3] is 25.1%; in experiment [4], 26.6%; in [5], 25.4%; in experiment [6], 35.7%; in [7], 11.9%; in experiment [8], 5.1%. Also, the Activity was determined as 5.2% in experiment [9]; 10.1% in [10]; 10% in experiment [11]; 32.1% in experiment [12]; 87.6% in [13]; 94.7% in experiment [14]. Besides, the Activity is 94.5% in experiment [15]; 63.3% in experiment [16]; 64.7% in experiment [17]; 64.3% in [18]; 32.2% in [19]; 0.5% in [20]. Besides, the Activity in experiment [21] and in experiment [22] was 0.3% in each case.

For the molecule `CC[C@]1(O)C[C@H]2CN(CCc3c([nH]c4ccccc34)[C@@](C(=O)OC)(c3cc4c(cc3OC)N(C=O)[C@H]3[C@@](O)(C(=O)OC)[C@H](OC(C)=O)[C@]5(CC)C=CCN6CC[C@]43[C@@H]65)C2)C1` [VINCRISTINE], in [2], the 50% effective concentration (EC50) worked out at 2.4 nM. The Activity amounted to 27.7% in experiment [23]; 26% in experiment [3]; 24% in experiment [4]; 28.3% in experiment [5]; 13.1% in [6]; 7.2% in [7]. Further, the Activity was 4.8% in experiment [8]; 5.9% in [9]; 11.1% in [24]; 11.7% in experiment [10]; 17.2% in experiment [11]; 65.8% in experiment [25]. Moreover, the Activity in experiment [12] was found to be 86.7%; in experiment [13], 92.6%; in experiment [14], 95.1%; in [15], 93.8%; in experiment [26], 61.2%; in experiment [16], 64.5%. The Activity in [17] stood at 53.7%; in experiment [18], 6.5%; in [19], 0.5%; in [20], 1%; in experiment [21], 0.2%; in experiment [22], 0.2%.

Take `CC(=O)O[C@H]1C(=O)[C@@]2(C)[C@H]([C@H](OC(=O)c3ccccc3)[C@]3(O)C[C@H](OC(=O)[C@H](O)[C@@H](NC(=O)c4ccccc4)c4ccccc4)C(C)=C1C3(C)C)[C@]1(OC(C)=O)CO[C@@H]1C[C@@H]2O` [PACLITAXEL]: the concentration for half-maximal inhibition (IC50) is 10 nM in experiment [1]; > 3000 nM in the experiment on RKO; 400 nM in [27]; > 5000 nM in the experiment on L1210; > 5000 nM in the experiment on P388. Further, the EC50 in experiment [2] was 49 nM. In addition, the Activity in experiment [3] stood at 27%; in [5], 26.7%; in [6], 26.6%; in experiment [7] it was 49.9%; in [8] it was 11%; in experiment [9], 8.9%. Moreover, the Activity in experiment [11] is 10.1%; in experiment [25], 9.4%; in experiment [12] it was 8.5%; in experiment [13], 19%; in experiment [14], 87.8%; in experiment [15], 90.8%. The Activity in experiment [17] turned out to be 63.2%; in [18] it was 63.6%; in [19], 64.8%; in experiment [20], 31.1%; in [21], 1.2%; in experiment [22] it was 0.3%.

In the case of `CC[C@]1(O)C[C@@H]2CN(CCc3c([nH]c4ccccc34)[C@@](C(=O)OC)(c3cc4c(cc3OC)N(C)[C@H]3[C@@](O)(C(N)=O)[C@H](O)[C@]5(CC)C=CCN6CC[C@]43[C@@H]65)C2)C1` [VINDESINE], the IC50 in experiment [28] was 1 nM; in experiment [27] it was 260 nM; with L1210, > 5000 nM.

Usually IC50 stands for the concentration that inhibits the measured activity by half. Low readings indicate greater potency, high ones weaker potency. Usually EC50 stands for the concentration at which the effect is half-maximal.
